# Calls of active or inactive are those of the source. No cut-off for these calls is given here.
# How the values were obtained:
# Escherichia coli [1] = assay: Antimicrobial activity against LPS-deffective Escherichia coli OC2530 assessed as cell aggregation at 0.5 times MIC by TEM relative to untreated control; assay type: functional, organism-based
# Procedure, shortened: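 At 5 h, cells were fixed in 1% glutaraldehyde (final) for 1 h at room temperature, pelleted, and resuspended in PBS. They were negatively stained with 1% ammonium molybdate and imaged by TEM at ×15,000.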
# Escherichia coli [2] = assay: Inhibition of LPS-deficient Escherichia coli OC2530 MurF assessed as UDP-MurNAc-pentapeptide product level at 2 times MIC by HPLC (reference value: 1 mAU)
# Escherichia coli [3] = assay: Antimicrobial activity against LPS-deffective Escherichia coli OC2530 assessed as cell aggregation at 0.5 times MIC by light microscopy relative to untreated control; assay type: functional, organism-based
# Procedure, shortened: (§1)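 Cells were fixed on a glass slide under a coverslip and viewed by light microscopy at ×100/×1.25 oil immersion. Representative images were taken.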
# Escherichia coli [4] = assay: Antimicrobial activity against LPS-deffective Escherichia coli OC2530 at 0.5 times MIC after 4 hrs by light microscopy relative to control; assay type: functional, organism-based; procedure, shortened: as §1
# Escherichia coli [5] = assay: Antimicrobial activity against LPS-deffective Escherichia coli OC2530 at MIC after 3 hrs relative to untreated control; assay type: functional
# Escherichia coli [6] = assay: Inhibition of LPS-deficient Escherichia coli OC2530 MurF harboring pASK plasmid assessed as UDP-MurNAc-pentapeptide product level at 2 times MIC by HPLC (Rvb =880 +/- 17 mAU)
# Procedure, shortened: (§2)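 Compound added at 2× MIC from 500× stock (DMSO control). After 30 min, muropeptides extracted and quantified by HPLC peak area (mAU); representative of two independent experiments.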
# Enterococcus faecalis [7] = assay: Antimicrobial activity against Enterococcus faecalis ATCC 29212 by broth microdilution method in presence of polymyxin B nonapeptide; assay type: functional
# Procedure, shortened: (§3)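 MICs by CLSI broth microdilution. Where polymyxin B nonapeptide was included, it was present at 2 μg/ml alongside the test compound.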
# Escherichia coli [8] = assay: Inhibition of LPS-deficient Escherichia coli OC2530 MurF harboring pASK plasmid assessed as UDP-MurNAc-tripeptide substrate level at 2 times MIC by HPLC (reference value: 63 +/- 4 mAU); procedure, shortened: as §2
# Escherichia coli [9] = assay: Antimicrobial activity against Escherichia coli OC2605 by broth microdilution method; assay type: functional
# Procedure, shortened: (§4)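 CLSI broth microdilution MIC; strains from the sponsor's in-house collection.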
# Escherichia coli [10] = assay: Antimicrobial activity against LPS-deffective Escherichia coli OC2530 assessed as growth inhibition at MIC by light microscopy; assay type: functional, organism-based
# Escherichia coli [11] = assay: Inhibition of LPS-deficient Escherichia coli OC2530 MurF harboring pMurF plasmid assessed as UDP-MurNAc-pentapeptide product level at 2 times MIC by HPLC (reference value: 2674 +/- 696 mAU); procedure, shortened: as §2
# Escherichia coli [12] = assay: Bactericidal activity against LPS-deffective Escherichia coli OC2530 assessed as log reduction in bacterial count at 2 times MIC after 3 hrs relative to control; assay type: functional
# Enterococcus faecium [13] = assay: Antimicrobial activity against Enterococcus faecium OC3312 by broth microdilution method; assay type: functional; procedure, shortened: as §3
# Escherichia coli [14] = assay: Antimicrobial activity against Escherichia coli OC9040 by broth microdilution method; assay type: functional; procedure, shortened: as §3
# Escherichia coli [15] = assay: Inhibition of LPS-deficient Escherichia coli OC2530 MurF harboring pMurF plasmid assessed as UDP-MurNAc-tripeptide substrate level at 2 times MIC by HPLC (reference value: 220 +/- 65 mAU); procedure, shortened: as §2
# Escherichia coli [16] = assay: Antimicrobial activity against LPS-deffective Escherichia coli OC2530 at 0.5 times MIC after 30 mins relative to control; assay type: functional, organism-based
# Escherichia coli [17] = assay: Antimicrobial activity against LPS-deffective Escherichia coli OC2530 assessed as cell lysis at 4 times MIC by light microscopy; assay type: functional, organism-based; procedure, shortened: as §1
# Escherichia coli [18] = assay: Antimicrobial activity against LPS-deffective Escherichia coli OC2530 harboring pMurF plasmid by broth microdilution method in presence of chloramphenicol; assay type: functional
# Procedure, shortened: (§5)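 CLSI broth microdilution MIC for OC2530 carrying plasmid (empty pASK or pMurF). Medium contained chloramphenicol 3 μg/ml to keep the plasmid and AHT 100 ng/ml to induce MurF expression.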
# Escherichia coli [19] = assay: Inhibition of LPS-deficient Escherichia coli OC2530 MurF assessed as UDP-MurNAc-pentapeptide product level at 0.5 times MIC by HPLC (reference value: 1 mAU)
# Escherichia coli [20] = assay: Bactericidal activity against LPS-deffective Escherichia coli OC2530 assessed as log reduction in bacterial count at =>2 times MIC after 3 hrs relative to control; assay type: functional
# Staphylococcus aureus [21] = assay: Antimicrobial activity against methicillin-resistant Staphylococcus aureus OC2878 by broth microdilution method; assay type: functional; procedure, shortened: as §4
# Staphylococcus aureus [22] = assay: Antimicrobial activity against methicillin-resistant Staphylococcus aureus OC3726 by broth microdilution method in presence of polymyxin B nonapeptide; assay type: functional
# Procedure, shortened: (§6)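 CLSI broth microdilution MIC run in the presence of polymyxin B nonapeptide (PMBN) at 2 μg/ml as a permeabilizer.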
# Escherichia coli [23] = assay: Inhibition of LPS-deficient Escherichia coli OC2530 MurF assessed as UDP-MurNAc-tripeptide substrate level at 2 times MIC by HPLC (reference value: 1 mAU)
# Escherichia coli [24] = assay: Antimicrobial activity against Escherichia coli OC2605 by broth microdilution method in presence of polymyxin B nonapeptide; assay type: functional; procedure, shortened: as §3
# Escherichia coli [25] = assay: Antimicrobial activity against LPS-deffective Escherichia coli OC2530 by broth microdilution method; assay type: functional; procedure, shortened: as §3
# Staphylococcus aureus [26] = assay: Antimicrobial activity against Staphylococcus aureus ATCC 29213 by broth microdilution method; assay type: functional; procedure, shortened: as §3
# Staphylococcus aureus [27] = assay: Antimicrobial activity against methicillin-resistant Staphylococcus aureus OC3726 by broth microdilution method; assay type: functional; procedure, shortened: as §4
# Escherichia coli [28] = assay: Inhibition of LPS-deficient Escherichia coli OC2530 MurF assessed as UDP-MurNAc-pentapeptide product level at MIC by HPLC (reference value: 1 fold of control)
# Escherichia coli [29] = assay: Antimicrobial activity against LPS-deffective Escherichia coli OC2530 by broth microdilution method in presence of polymyxin B nonapeptide; assay type: functional; procedure, shortened: as §3
# Escherichia coli [30] = assay: Inhibition of LPS-deficient Escherichia coli OC2530 MurF assessed as UDP-MurNAc-pentapeptide product level at 4 times MIC by HPLC (reference value: 1 mAU)
# Escherichia coli [31] = assay: Antimicrobial activity against LPS-deffective Escherichia coli OC2530 at 0.5 times MIC by light microscopy relative to control; assay type: functional, organism-based; procedure, shortened: as §1
# Escherichia coli [32] = assay: Antimicrobial activity against LPS-deffective Escherichia coli OC2530 at =< MIC after 3 hrs relative to untreated control; assay type: functional, organism-based
# Escherichia coli [33] = assay: Inhibition of LPS-deficient Escherichia coli OC2530 MurF assessed as UDP-MurNAc-tripeptide substrate level at MIC by HPLC (reference value: 1 fold of control)
# Staphylococcus aureus [34] = assay: Antimicrobial activity against Staphylococcus aureus OC4172 by broth microdilution method; assay type: functional; procedure, shortened: as §3
# Enterococcus faecalis [35] = assay: Antimicrobial activity against Enterococcus faecalis ATCC 29212 by broth microdilution method; assay type: functional; procedure, shortened: as §3
# Escherichia coli [36] = assay: Antimicrobial activity against Escherichia coli ATCC 25922 by broth microdilution method; assay type: functional; procedure, shortened: as §3
# Escherichia coli [37] = assay: Antimicrobial activity against LPS-deffective Escherichia coli OC2530 harboring pASK plasmid by broth microdilution method in presence of chloramphenicol; assay type: functional; procedure, shortened: as §5
# Escherichia coli [38] = assay: Inhibition of LPS-deficient Escherichia coli OC2530 MurF assessed as UDP-MurNAc-tripeptide substrate level at 0.5 times MIC by HPLC (reference value: 1 mAU)
# [39] = Inhibition of Escherichia coli MurF
# Staphylococcus aureus [40] = assay: Antimicrobial activity against Staphylococcus aureus ATCC 29213 by broth microdilution method in presence of polymyxin B nonapeptide; assay type: functional; procedure, shortened: as §3
# Escherichia coli [41] = assay: Inhibition of LPS-deficient Escherichia coli OC2530 MurF assessed as UDP-MurNAc-tripeptide substrate level at 4 times MIC by HPLC (reference value: 1 mAU)
# Escherichia coli [42] = assay: Antimicrobial activity against Escherichia coli OC9040 by broth microdilution method in presence of polymyxin B nonapeptide; assay type: functional; procedure, shortened: as §3
# Escherichia coli [43] = assay: Antimicrobial activity against LPS-deffective Escherichia coli OC2530 assessed as log reduction in bacterial count at 4 times MIC after 30 mins relative to control; assay type: functional
# Enterococcus faecium [44] = assay: Antimicrobial activity against Enterococcus faecium OC3312 by broth microdilution method in presence of polymyxin B nonapeptide; assay type: functional; procedure, shortened: as §3
# Escherichia coli [45] = assay: Antimicrobial activity against LPS-deffective Escherichia coli OC2530 assessed as log reduction in bacterial count at 2 times MIC after 30 mins relative to control; assay type: functional
# Staphylococcus aureus [46] = assay: Antimicrobial activity against methicillin-resistant Staphylococcus aureus OC2878 by broth microdilution method in presence of polymyxin B nonapeptide; assay type: functional; procedure, shortened: as §6
# Staphylococcus aureus [47] = assay: Antimicrobial activity against Staphylococcus aureus OC4172 by broth microdilution method in presence of polymyxin B nonapeptide; assay type: functional; procedure, shortened: as §3
# Escherichia coli [48] = assay: Antimicrobial activity against Escherichia coli ATCC 25922 by broth microdilution method in presence of polymyxin B nonapeptide; assay type: functional; procedure, shortened: as §3
# Escherichia coli [49] = assay: Antimicrobial activity against LPS-deffective Escherichia coli OC2530 at MIC after 30 mins relative to control; assay type: functional, organism-based
# Escherichia coli [50] = assay: Antimicrobial activity against LPS-deffective Escherichia coli OC2530 assessed as cell lysis at 2 times MIC by light microscopy; assay type: functional, organism-based; procedure, shortened: as §1
smiles,measurement,setting,value
COc1ccc2nc(OC)c([C@@H](c3ccccc3)[C@](O)(CCN(C)C)c3ccccc3)cc2c1,Activity,Escherichia coli [1],Active
same,Activity (fold of control),Escherichia coli [2],0.33
same,Activity,Escherichia coli [3],Active
same,Activity,Escherichia coli [4],Active
same,fold change (FC),Escherichia coli [5],0.3
same,Activity,Escherichia coli [6],213 mAU
same,MIC,Enterococcus faecalis [7],> 32 µg/mL
same,Activity,Escherichia coli [8],1200 mAU
same,MIC,Escherichia coli [9],> 32 µg/mL
same,Activity,Escherichia coli [10],Active
same,Activity,Escherichia coli [11],351 mAU
same,FC,Escherichia coli [12],5
same,MIC,Enterococcus faecium [13],> 32 µg/mL
same,MIC,Escherichia coli [14],> 32 µg/mL
same,Activity,Escherichia coli [15],933 mAU
same,Activity,Escherichia coli [16],Active
same,Activity,Escherichia coli [17],Active
same,MIC,Escherichia coli [18],16 µg/mL
same,Activity (fold of control),Escherichia coli [19],1.62
same,FC,Escherichia coli [20],5
same,MIC,Staphylococcus aureus [21],> 32 µg/mL
same,MIC,Staphylococcus aureus [22],> 32 µg/mL
same,Activity (fold of control),Escherichia coli [23],89
same,MIC,Escherichia coli [24],4 µg/mL
same,MIC,Escherichia coli [25],8 µg/mL
same,MIC,Staphylococcus aureus [26],> 32 µg/mL
same,MIC,Staphylococcus aureus [27],> 32 µg/mL
same,Activity (fold of control),Escherichia coli [28],1.48
same,MIC,Escherichia coli [29],2 µg/mL
same,Activity (fold of control),Escherichia coli [30],0.15
same,Activity,Escherichia coli [31],inactive
same,Activity,Escherichia coli [32],inactive
same,Activity (fold of control),Escherichia coli [33],27
same,MIC,Staphylococcus aureus [34],> 32 µg/mL
same,MIC,Enterococcus faecalis [35],> 32 µg/mL
same,MIC,Escherichia coli [36],> 32 µg/mL
same,MIC,Escherichia coli [37],16 µg/mL
same,Activity (fold of control),Escherichia coli [38],6
same,IC50,[39],24 µM
same,MIC,Staphylococcus aureus [40],> 32 µg/mL
same,Activity (fold of control),Escherichia coli [41],63
same,MIC,Escherichia coli [42],8 µg/mL
same,FC,Escherichia coli [43],2
same,MIC,Enterococcus faecium [44],> 32 µg/mL
same,FC,Escherichia coli [45],1
same,MIC,Staphylococcus aureus [46],> 32 µg/mL
same,MIC,Staphylococcus aureus [47],> 32 µg/mL
same,MIC,Escherichia coli [48],8 µg/mL
same,Activity,Escherichia coli [49],Active
same,Activity,Escherichia coli [50],Active

# Reference: ChEMBL document CHEMBL1671657, “MurF inhibitors with antibacterial activity: effect on muropeptide levels” (Antimicrob Agents Chemother, 2009)
